# Bioassay records from PubChem BioAssay.
# Apaf1 activ = human Apaf-1 activation; O14727; Apaf-1 apoptosome caspase-3 activation, DEVD-Rh110 fluorescence; hits give low values; activity change, negative = activation, % at 20 µM; actives 0.31% (n = 330,000); AID 489031;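 active = activity change at or below -40% at 20 µM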
# Target sequence (O14727 whole entry, looked up): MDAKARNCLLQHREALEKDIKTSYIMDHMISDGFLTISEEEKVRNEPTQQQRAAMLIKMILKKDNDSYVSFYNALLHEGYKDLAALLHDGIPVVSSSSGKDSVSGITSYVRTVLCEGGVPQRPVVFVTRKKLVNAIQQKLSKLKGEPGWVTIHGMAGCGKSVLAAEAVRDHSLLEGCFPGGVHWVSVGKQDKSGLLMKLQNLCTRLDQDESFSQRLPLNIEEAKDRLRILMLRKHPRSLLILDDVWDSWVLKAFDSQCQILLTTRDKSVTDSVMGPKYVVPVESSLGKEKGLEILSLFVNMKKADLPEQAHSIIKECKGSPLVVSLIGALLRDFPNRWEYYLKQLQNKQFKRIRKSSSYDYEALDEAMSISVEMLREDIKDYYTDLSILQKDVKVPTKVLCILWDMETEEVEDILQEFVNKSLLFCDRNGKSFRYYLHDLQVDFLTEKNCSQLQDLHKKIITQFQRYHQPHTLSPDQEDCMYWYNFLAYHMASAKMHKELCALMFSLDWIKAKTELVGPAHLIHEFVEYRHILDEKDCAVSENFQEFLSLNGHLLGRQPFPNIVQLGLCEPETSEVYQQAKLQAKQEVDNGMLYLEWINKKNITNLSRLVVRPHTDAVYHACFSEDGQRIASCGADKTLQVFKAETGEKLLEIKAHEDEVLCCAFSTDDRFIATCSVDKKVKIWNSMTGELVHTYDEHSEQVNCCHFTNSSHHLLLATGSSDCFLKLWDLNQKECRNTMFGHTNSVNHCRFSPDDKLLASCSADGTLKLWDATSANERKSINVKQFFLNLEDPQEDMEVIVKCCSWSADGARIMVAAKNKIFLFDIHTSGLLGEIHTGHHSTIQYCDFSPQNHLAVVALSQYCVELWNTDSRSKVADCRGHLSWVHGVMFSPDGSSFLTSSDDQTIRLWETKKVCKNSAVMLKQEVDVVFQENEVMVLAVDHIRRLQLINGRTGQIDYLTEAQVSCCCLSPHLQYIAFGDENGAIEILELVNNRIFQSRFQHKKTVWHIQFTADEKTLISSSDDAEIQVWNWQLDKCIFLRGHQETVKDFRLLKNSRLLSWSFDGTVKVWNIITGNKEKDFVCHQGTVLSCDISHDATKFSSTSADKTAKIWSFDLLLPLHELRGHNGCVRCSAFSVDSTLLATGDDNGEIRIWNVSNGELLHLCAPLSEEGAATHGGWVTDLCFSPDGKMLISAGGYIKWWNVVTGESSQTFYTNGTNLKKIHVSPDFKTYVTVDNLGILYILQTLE
#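 System: Reconstituted apoptosome of Apaf-1, cytochrome c, caspase-9, procaspase-3 | Reagent: dATP, cytochrome c, and (Z-DEVD)2-Rh110 caspase-3 substrate | Times: 30 min compound preincubation and 50 min reaction, both room temperature | Detection: Caspase-3-released Rh110 fluorescence, 540 nm emission, 480 nm excitation | Measure: Caspase-3 activity via Apaf-1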
# Rh110 act interf = Rh110 signal interference in Apaf-1 activator counter-screen | 980 tested, under 10 active | AID 504616 | shares compounds with Apaf1 activ | fluorescence interference (activity change), % at 20 µM, hits read low | Rh110 fluorescence interference, quenched caspase reaction, Ex480/Em540;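 active = mean activity change at or below -40% when tested at 20 µM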
# Apaf-1 act conf = Apaf-1 (human) activation, single-dose confirmed; actives 5% (n = 980); AID 504617; reconstituted apoptosome caspase-3 activity, DEVD-Rh110 fluorescence; hits give low values; activity change, negative = activation, % at 20 µM; shares compounds with Apaf1 activ;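 active = mean activity change at or below -40%, meaning activation of 40% or more, at 20 µM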
# Active calls of the source: *; . = not tested or not shown. Only a sample is shown.
SMILES,Apaf1 activ,Rh110 act interf,Apaf-1 act conf
Oc1ccc(N=Cc2ccc(OCc3ccccc3)cc2)cc1,93,.,.
O=C1c2ccccc2C(=O)c2c1oc(C(F)(F)F)c2C(=O)c1ccccc1,79,.,.
O=C(NC1(O)C(=O)c2ccccc2C1=O)c1ccccc1,94,.,.
Cc1ccc(S(=O)(=O)N2CCN(c3ccc([N+](=O)[O-])c4cccnc34)CC2)cc1,47,.,.
COc1ccccc1OCC(=O)NCC1CCCN(C(=O)c2ccccc2SC)C1 (centres undefined),51,.,.
COC(=O)C1=C(C)N(Cc2ccccc2)C(=NCCc2c[nH]c3ccccc23)N[C@H]1c1cccc(F)c1,60,.,.
COc1ccccc1N1CCN(C(c2cccs2)C(C)NS(=O)(=O)c2ccccc2)CC1 (centres undefined),55,.,.
COc1ccc(OCC(NS(=O)(=O)c2ccc(-n3cnnn3)cc2)C(C)C)cc1 (centres undefined),-424*,13,6
COc1ccc(C2=Nn3c(nnc3-c3ccccc3F)SC2)cc1OC1CCCC1,47,.,.
COc1ccc(CC2=CC(=O)c3ccccc3C2=O)cc1,50,.,.
O=C(N/N=C/c1ccccn1)c1cccc(S(=O)(=O)N2CCCC2)c1,-587*,2,8
O=C(COC(=O)c1cccc(Cl)c1)NCCN1C(=O)CSC1=O,-46*,4,3
CC(=O)c1ccc(OCCCC(=O)N2CCN(S(=O)(=O)c3ccc(C)cc3C)CC2)cc1,40,.,.
NCCCS(=O)(=O)O,-4,.,.
O=c1cc(N/N=C/c2ccccc2)[nH]c(=O)[nH]1,68,.,.
C#CCOCCOCCOCCNc1nc(N2CCN(C(=O)[C@H](CCCCN)n3cc([C@@H](N)[C@H](C)CC)nn3)CC2)nc(N2CCN(C(=O)[C@H](CCCCN)n3cc([C@@H](N)CC(N)=O)nn3)CC2)n1,44,.,.
CN(c1ccccc1)S(=O)(=O)c1cccc(C(=O)NCc2ccccc2CN2CCCC2)c1,52,.,.
O=C(CCN1CCN(C(c2ccccc2)c2ccccc2)CC1)N/N=C/c1ccc(O)cc1O,-236*,8,14
Cc1c(C(=O)N2CCOCC2)c(S(=O)(=O)Nc2cccc(Br)c2)c(C)n1C,-44*,4,12
CN1CCN(C2Cc3cc(F)ccc3Sc3ccc(Cl)cc32)CC1 (centres undefined),-78*,7,7
CCOC(=O)C1CCN(c2cc3c(cc2NC(=O)c2ccccc2OCC)n(C)c(=O)n3C)CC1,40,.,.
COc1ccc(CCNC(=O)COC(=O)c2cccs2)cc1OC,-163*,19,16
COc1ccc(-c2cc(=O)[nH][nH]2)cc1OC,77,.,.
Cc1ccc(Oc2nc(CN3CCOCC3)nc3sc4c(c23)CCC(C)C4)cc1 (centres undefined),41,.,.
OCCN1CCN(CC/C=C2/c3ccccc3Sc3ccc(Cl)cc32)CC1,43,.,.
SMILES,Apaf1 activ,Rh110 act interf,Apaf-1 act conf
Cc1ccc(C)c(S(=O)(=O)c2c(C)cc(C)nc2Cl)c1,-303*,1,8
CN1CCN(c2nc(-c3ccc(C(C)(C)C)cc3)nc3ccccc23)CC1,43,.,.
O=C1c2ccccc2C(=O)C1c1ccc2ccccc2n1,-334*,6,5
COc1ccc(C(=O)CSc2nnc(-c3cccnc3)n2Cc2ccco2)cc1,-50*,-1,8
Cc1c(C(=O)OCC(=O)Nc2c(C)n(C)n(-c3ccccc3)c2=O)cccc1[N+](=O)[O-],-93*,5,12
CCOCCCNC(=O)COc1ccc(OC)cc1,-293*,12,12
O=C(O)CCCN1C(=O)/C(=C/c2ccc(-c3nc4ccccc4s3)o2)SC1=S,-406*,11,-23
O=C(N/N=C/c1c(F)cccc1Cl)C1CC1,-142*,-4,8
C#CCOCCOCCOCCNc1nc(N2CCN(C(=O)CCCCCCCCCCNC(=O)Cn3cc(C[C@@H](C)O)nn3)CC2)nc(N2CCN(C(=O)CCCCCCCCCCNC(=O)[C@@H]([C@H](C)CC)n3cc(CCCCCN)nn3)CC2)n1,54,.,.
O=C(c1ccc(Cn2c(=O)[nH]c3ccccc3c2=O)cc1)N1CCN(c2ccc(Cl)cc2)CC1,41,.,.
CCCCCCCCCCCCCCCC[n+]1ccc(/C=N/O)cc1,80,.,.
O=C(/C=C/c1cc[n+](CC(=O)c2ccc3cccc4c3c2CC4)cc1)c1ccc2cccc3c2c1CC3,59,.,.
NS(=O)(=O)c1ccc(Cc2ncc(C(F)(F)F)cc2Cl)s1,-40*,1,8
N#CCCS(=O)(=O)c1ccc(N)cc1,-61*,0,5
COc1ccc(N)cc1-n1c(C)ccc1C,84,.,.
CCOC(=O)c1nn(-c2ccc(C)c(C)c2)c(=O)c2c(N)scc12,56,.,.
CN1CCc2c(C#N)c(N3CCCCC3)nc(NCc3ccccc3)c2C1,52,.,.
CN(C=[N+](C)C)c1cccc2c1C(=O)c1ccccc1C2=O,43,.,.
COc1ccc(Nc2ccc(OC)cc2)cc1,80,.,.
CC1=NN(c2ccccc2)C(=O)/C1=C/c1cc2cc(C)ccc2nc1N1CCCCC1,94,.,.
CCOC(=O)c1c(-c2ccc(-c3ccccc3)cc2)csc1NC(=O)CNCCN(C)C,42,.,.
CC(C)COc1ccc(C(=O)Nc2scc(-c3ccc(Cl)cc3Cl)c2C(N)=O)cc1,45,.,.
CCOC(=O)C1=NNC2C(=O)N(C3CCCCC3)C(=O)C12 (centres undefined),-79*,-6,7
CCCCC(=Nc1ccc(N)cc1)C1=C(O)C(C(=O)OC)C(C)(C)CC1=O (centres undefined),62,.,.
CN(C)C=Nc1ccc2nc3c(cc2c1)[nH]c1ccccc13,46,.,.
SMILES,Apaf1 activ,Rh110 act interf,Apaf-1 act conf
CCCCCCSc1cc(-c2nc3cnccn3c2NCCCC)ccc1OC,46,.,.
CCCN1CCN(C(=S)Nc2ccccc2C(F)(F)F)CC1,-81*,3,13
CCN1/C(=C/c2ccc3cc(C)ccc3[n+]2CC)Sc2ccc3sccc3c21,62,.,.
Cc1ccc(-c2nc3n(n2)Cc2ccccc2-3)cc1,-197*,0,13
O=c1[nH]c(C(F)(F)F)nc2ccccc12,-112*,0,12
O=C1N=C(N2CCN(Cc3ccccc3)CC2)S/C1=C/c1cccs1,-408*,11,20
CCOc1ccc(-c2cc(C(=O)NCCCn3ccnc3)c3cc(Br)ccc3n2)cc1,42,.,.
O=C1C=C(Nc2ccccc2C(=O)O)c2ccccc2C1=O,91,.,.
